# In ChEMBL document CHEMBL2176927 (J Med Chem, 2012):
# Active and inactive are the calls of the source. No cut-off for these calls is given here.
# Experiments:
# [1] = system: PC-3; assay: Cytotoxicity against human pTEN deficient PC3 after 3 days; format: functional, cell-based; settings: PC-3, 72 h
# [2] = Inhibition of mTORC2 in human pTEN deficient NCI-PC3 cells assessed as reduction of Akt phosphorylation at Ser473; format: cell-based
# [3] = Volume of distribution at steady state in mouse at 1 mg/kg, iv; format: ADME, organism-based; set-up: dose 1 mg/kg, route intravenous; settings: in vivo, read-out: Vdss
# [4] = system: PC-3; assay: Antitumor activity against human PC3 cells xenografted mouse assessed as tumor growth inhibition at 50 mg/kg, po qd for 14 days; format: functional, organism-based; set-up: dose 50 mg/kg
# Summary of the method: (§1)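 Female NCR.nude mice with subcutaneous NCI-PC3 flank tumours, dosed orally once daily (or twice daily at the same daily total) for 14 days from a mean tumour volume of 200 mm3; 5 mice/group. Caliper volume is (L x W x W)/2, measured twice weekly.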
# [5] = Oral bioavailability in mouse at 5 mg/kg; format: ADME, organism-based; settings: in vivo
# [6] = system: PC-3; assay: Antitumor activity against human PC3 cells xenografted mouse assessed as tumor growth inhibition at 6.25 to 100 mg/kg, po qd for 14 days; format: functional, organism-based; summary of the method: as §1
# [7] = molecular target: Cytochrome P450 2C19 (Homo sapiens, UniProt P33261); assay: Inhibition of CYP2C19-mediated mephenytoin metabolism; format: ADME; settings: recombinant enzyme
# Sequence of Cytochrome P450 2C19 (P33261 whole entry): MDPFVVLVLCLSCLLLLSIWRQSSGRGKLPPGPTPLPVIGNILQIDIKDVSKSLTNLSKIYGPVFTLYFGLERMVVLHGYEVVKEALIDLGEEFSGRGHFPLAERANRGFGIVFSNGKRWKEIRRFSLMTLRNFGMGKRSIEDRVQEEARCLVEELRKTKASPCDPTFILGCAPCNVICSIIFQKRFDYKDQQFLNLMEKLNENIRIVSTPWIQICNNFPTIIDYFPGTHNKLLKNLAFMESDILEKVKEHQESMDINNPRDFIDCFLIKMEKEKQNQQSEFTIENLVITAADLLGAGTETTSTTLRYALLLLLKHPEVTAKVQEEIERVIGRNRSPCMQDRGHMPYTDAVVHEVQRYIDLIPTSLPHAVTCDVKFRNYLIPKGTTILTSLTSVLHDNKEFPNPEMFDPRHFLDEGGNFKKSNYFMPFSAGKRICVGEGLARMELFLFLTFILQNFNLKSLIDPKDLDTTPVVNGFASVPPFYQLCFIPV
# [8] = molecular target: Cytochrome P450 2D6 (Homo sapiens, UniProt P10635); assay: Inhibition of CYP2D6-mediated dextromethorphan metabolism; format: ADME; settings: recombinant enzyme
# Sequence of Cytochrome P450 2D6 (P10635 whole entry): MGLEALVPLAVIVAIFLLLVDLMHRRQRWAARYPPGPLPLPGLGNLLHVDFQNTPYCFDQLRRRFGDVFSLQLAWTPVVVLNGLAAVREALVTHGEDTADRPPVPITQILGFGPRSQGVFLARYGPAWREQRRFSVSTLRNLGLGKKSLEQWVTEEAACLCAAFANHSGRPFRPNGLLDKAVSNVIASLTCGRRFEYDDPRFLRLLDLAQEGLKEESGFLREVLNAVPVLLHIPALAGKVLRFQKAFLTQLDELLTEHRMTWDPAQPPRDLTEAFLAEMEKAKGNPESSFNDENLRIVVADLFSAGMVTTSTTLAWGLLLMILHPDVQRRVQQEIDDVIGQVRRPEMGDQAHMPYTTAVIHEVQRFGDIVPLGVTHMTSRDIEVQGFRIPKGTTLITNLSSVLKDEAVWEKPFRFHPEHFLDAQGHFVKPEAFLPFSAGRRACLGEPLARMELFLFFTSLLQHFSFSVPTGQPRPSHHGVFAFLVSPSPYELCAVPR
# [9] = molecular target: Cytochrome P450 2C9 (Homo sapiens, UniProt P11712); assay: Inhibition of CYP2C9-mediated warfarin metabolism; format: ADME; settings: recombinant enzyme
# Sequence of Cytochrome P450 2C9 (P11712 whole entry): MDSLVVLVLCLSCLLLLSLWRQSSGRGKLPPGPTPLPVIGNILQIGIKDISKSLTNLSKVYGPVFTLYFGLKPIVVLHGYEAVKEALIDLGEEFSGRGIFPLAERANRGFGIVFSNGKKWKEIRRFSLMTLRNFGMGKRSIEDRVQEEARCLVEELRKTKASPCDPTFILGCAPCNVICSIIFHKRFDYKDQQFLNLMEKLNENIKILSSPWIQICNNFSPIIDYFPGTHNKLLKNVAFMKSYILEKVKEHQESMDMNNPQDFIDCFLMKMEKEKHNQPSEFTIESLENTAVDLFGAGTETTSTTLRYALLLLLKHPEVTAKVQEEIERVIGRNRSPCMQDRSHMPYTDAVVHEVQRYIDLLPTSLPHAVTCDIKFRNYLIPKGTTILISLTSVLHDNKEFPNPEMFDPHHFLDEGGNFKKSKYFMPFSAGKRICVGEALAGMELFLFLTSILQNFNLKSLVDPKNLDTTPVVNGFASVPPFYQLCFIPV
# [10] = Half life in mouse at 1 mg/kg, iv; format: ADME, organism-based; set-up: dose 1 mg/kg, route intravenous; settings: in vivo
# [11] = organism: Mus musculus; settings: PC-3, 25 to 100 mg/kg
# [12] = system: Mus musculus; assay: Toxicity in human PC3 cells xenografted mouse assessed as reduction of body weight at 200 mg/kg, po qd for 14 days; format: organism-based, PC-3; set-up: dose 200 mg/kg, route oral; scale not given: the % may be the effect or the level left; settings: in vivo, 336 h
# Summary of the method: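 Same PC3 s.c. xenograft in nude mice with QD oral dosing, 5 animals per group. Body weight was measured twice weekly; loss above 10% is the protocol limit for tolerated doses and triggers a dosing holiday.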
# [13] = AUC in mouse at 5 mg/kg, po; format: ADME, organism-based; set-up: dose 5 mg/kg, route oral; settings: plasma
# [14] = molecular target: Cytochrome P450 3A4 (Homo sapiens, UniProt P08684); assay: Inhibition of CYP3A4-mediated midazolam and testosterone metabolism; format: ADME; settings: recombinant enzyme
# Sequence of Cytochrome P450 3A4 (P08684 whole entry): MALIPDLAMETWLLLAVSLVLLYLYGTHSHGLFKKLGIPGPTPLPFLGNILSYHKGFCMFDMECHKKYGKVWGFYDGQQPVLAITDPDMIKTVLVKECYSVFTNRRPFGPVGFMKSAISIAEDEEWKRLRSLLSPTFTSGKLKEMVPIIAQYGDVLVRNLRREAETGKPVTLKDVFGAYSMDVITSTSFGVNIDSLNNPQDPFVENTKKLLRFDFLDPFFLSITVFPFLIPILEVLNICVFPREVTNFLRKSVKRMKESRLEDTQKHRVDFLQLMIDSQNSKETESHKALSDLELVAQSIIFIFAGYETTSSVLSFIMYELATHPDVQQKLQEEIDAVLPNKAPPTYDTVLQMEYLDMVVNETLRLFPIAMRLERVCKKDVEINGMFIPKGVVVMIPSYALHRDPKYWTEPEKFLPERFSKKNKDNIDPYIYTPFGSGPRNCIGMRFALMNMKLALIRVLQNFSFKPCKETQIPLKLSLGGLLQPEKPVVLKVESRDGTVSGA
# [15] = molecular target: T1, Cytochrome P450 1A2 (Homo sapiens, UniProt P05177); assay: Inhibition of CYP1A2-mediated phenacetin metabolism; format: ADME; settings: recombinant enzyme
# T1 sequence (P05177 whole entry): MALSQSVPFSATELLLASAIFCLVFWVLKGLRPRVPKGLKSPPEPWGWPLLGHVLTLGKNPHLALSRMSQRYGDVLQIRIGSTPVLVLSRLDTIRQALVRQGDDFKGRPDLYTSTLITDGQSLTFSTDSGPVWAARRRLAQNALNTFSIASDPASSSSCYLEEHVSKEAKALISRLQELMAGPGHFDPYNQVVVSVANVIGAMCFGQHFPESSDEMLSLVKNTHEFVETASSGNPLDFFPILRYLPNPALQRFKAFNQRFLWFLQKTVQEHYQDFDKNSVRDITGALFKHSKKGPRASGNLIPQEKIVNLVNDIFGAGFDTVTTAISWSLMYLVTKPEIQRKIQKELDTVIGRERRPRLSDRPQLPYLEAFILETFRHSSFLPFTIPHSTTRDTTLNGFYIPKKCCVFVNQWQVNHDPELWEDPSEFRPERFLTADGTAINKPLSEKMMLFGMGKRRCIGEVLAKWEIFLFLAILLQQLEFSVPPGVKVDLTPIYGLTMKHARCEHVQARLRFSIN
# [16] = Clearance in mouse liver microsomes; format: ADME, Microsome
# Summary of the method: (§2)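 Hepatic clearance (Clhep) predicted from incubation with human, rat or mouse liver microsomes.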
# [17] = Clearance in mouse at 1 mg/kg, iv; format: ADME, organism-based; set-up: dose 1 mg/kg, route intravenous; settings: in vivo
# [18] = organism: Mus musculus; settings: U-87MG ATCC, 100 mg/kg
# [19] = system: PC-3; assay: Antitumor activity against human PC3 cells xenografted mouse assessed as tumor growth inhibition at […] to 100 mg/kg, po bid for 14 days; format: functional, organism-based; summary of the method: as §1
# [20] = organism: Mus musculus; settings: U-87MG ATCC, 100 mg/kg; remark: listed apart in the source
# [21] = organism: Mus musculus; settings: PC-3, 25 to 100 mg/kg; remark: listed apart in the source
# [22] = Cytotoxicity against human MCF7/neo expressing HER2 after 3 days; format: functional
# [23] = Plasma protein binding in rat; format: ADME, cell-free; settings: read-out: PPB (converted)
# [24] = Plasma protein binding in human; format: ADME, cell-free; settings: read-out: PPB (converted)
# [25] = Clearance in human liver microsomes; format: ADME, Microsome; summary of the method: as §2
# [26] = Clearance in rat liver microsomes; format: ADME, Microsome; summary of the method: as §2
# [27] = Plasma protein binding in mouse; format: ADME, cell-free; settings: read-out: PPB (converted)
# [28] = system: Mus musculus; assay: Inhibition of mTORC2 in human PC3 cells xenografted mouse assessed as reduction of phosphorylated Akt level at 10 mg/kg, po after 6 hrs; format: functional, organism-based; set-up: dose 10 mg/kg; settings: PC-3
# Summary of the method: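 NCI-PC3 s.c. xenografts in female NCR.nude mice grown to about 500 mm3, then randomized (n = 4). Oral suspension in 0.5% methylcellulose/0.2% Tween 80. Tumors were lysed, normalized by BCA assay, and loaded at 20 µg/well. pAkt Ser473 and total Akt were measured in duplex on Meso Scale electrochemiluminescence in duplicate per mouse, relative to time-matched vehicle mean.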
# [29] = system: Mus musculus; assay: Inhibition of mTORC1 in human PC3 cells xenografted mouse assessed as reduction of phosphorylated p70S6K level at 10 mg/kg, po after 6 hrs; format: functional, organism-based; set-up: dose 10 mg/kg; settings: PC-3
# [30] = system: Mus musculus; assay: Inhibition of mTORC1 in human U87 cells xenografted mouse assessed as reduction of phosphorylated p70S6K level at 10 mg/kg, po after 24 hrs; format: functional, organism-based; set-up: dose 10 mg/kg; settings: U-87MG ATCC
# [31] = system: Mus musculus; assay: Inhibition of mTORC2 in human U87 cells xenografted mouse assessed as reduction of phosphorylated Akt level at 10 mg/kg, po after 24 hrs; format: functional, organism-based; set-up: dose 10 mg/kg; settings: U-87MG ATCC
# Summary of the method: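 U87 glioma (PTEN-deficient) tumor-bearing mice, four per compound and time point. Tumor and blood were sampled over 24 h. Phospho-Akt was measured in duplicate samples per mouse and expressed relative to time-matched vehicle controls; mean ± one SD.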
# [32] = system: PC-3; assay: Antitumor activity against human PC3 cells xenografted mouse assessed as tumor growth inhibition at 10 mg/kg, po qd for 14 days; format: functional, organism-based; set-up: dose 10 mg/kg
# Summary of the method: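 Female NCR.nude mice implanted s.c. in right hind flank with NCI-PC3 cells (5 × 10^6 in Hank's balanced salt solution). Dosing started QD at average tumor volume 200 mm3, 5 mice per group. Body weight recorded twice weekly; 10% body weight loss was the limit for tolerated doses, and mice were euthanized at 20% loss or tumor volume 2000 mm3.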
compound,measurement,setting,value
CCNC(=O)Nc1ccc(-c2nc3c(c(N4CCOCC4)n2)CCN(C(=O)c2ccccc2)C3)cc1,IC50,[1],340 nM
same,IC50,[2],22 nM
CCNC(=O)Nc1ccc(-c2nc3c(c(N4CCOC[C@@H]4C)n2)CCN(c2ncccn2)C3)cc1,Vd,[3],1.2 L/kg
same,TGI,[4],Active
same,bioavailability,[5],42%
same,TGI,[6],Active
same,IC50,[1],150 nM
same,inhibition (INH),[7],Not Active
same,inhibition (INH),[8],Not Active
same,inhibition (INH),[9],Not Active
same,half-life,[10],102 min
same,inhibition,[11],Active
same,Activity,[12],10%
same,AUC,[13],2 µM·h
same,inhibition (INH),[14],Not Active
same,inhibition (INH),[15],Not Active
same,CLhep predicted,[16],61 mL/min/kg
same,clearance,[17],36 mL/min/kg
same,inhibition,[18],inactive
same,TGI,[19],Active
same,inhibition,[20],inactive
same,inhibition,[21],Active
same,IC50,[22],57 nM
same,fraction unbound,[23],0.03
same,fraction unbound,[24],0.02
same,CLhep predicted,[25],15 mL/min/kg
same,CLhep predicted,[26],33 mL/min/kg
same,IC50,[2],3.3 nM
same,fraction unbound,[27],0.01
CCNC(=O)Nc1ccc(-c2nc3c(c(N4CCOC[C@@H]4C)n2)CN(c2cnccn2)CC3)cc1,Vd,[3],1.4 L/kg
same,bioavailability,[5],29%
same,half-life,[10],10.8 min
same,AUC,[13],0.41 µM·h
same,CLhep predicted,[16],80 mL/min/kg
same,clearance,[17],120 mL/min/kg
same,fraction unbound,[23],0.04
same,fraction unbound,[24],0.03
same,CLhep predicted,[25],15 mL/min/kg
same,CLhep predicted,[26],44 mL/min/kg
same,fraction unbound,[27],0.03
CCOC(=O)Nc1ccc(-c2nc3c(c(N4CCOCC4)n2)CCN(C(=O)c2ccccc2)C3)cc1,IC50,[1],4800 nM
same,IC50,[2],115 nM
CCNC(=O)Nc1ccc(-c2nc3c(c(N4CCOC[C@@H]4C)n2)CCN(c2cnccn2)C3)cc1,IC50,[1],55 nM
same,inhibition (INH),[7],Not Active
same,inhibition (INH),[8],Not Active
same,inhibition (INH),[9],Not Active
same,inhibition (INH),[14],Not Active
same,inhibition (INH),[15],Not Active
same,IC50,[22],110 nM
same,IC50,[2],4.3 nM
CCNC(=O)Nc1ccc(-c2nc3c(c(N4CCOC[C@@H]4CC)n2)CCN(c2ncccn2)C3)cc1,IC50,[1],40 nM
same,inhibition (INH),[7],Not Active
same,inhibition (INH),[8],Not Active
same,inhibition (INH),[9],Not Active
same,inhibition (INH),[14],Not Active
same,inhibition (INH),[15],Not Active
same,IC50,[22],38 nM
same,IC50,[2],1.5 nM
Cc1c(CN2CCN(C(=O)[C@H](C)O)CC2)sc2c(N3CCOCC3)nc(-c3cnc(N)nc3)nc12,inhibition,[28],Active
same,inhibition,[29],Active
CO[C@H]1C[C@@H]2CC[C@@H](C)[C@@](O)(O2)C(=O)C(=O)N2CCCC[C@H]2C(=O)O[C@H]([C@H](C)C[C@@H]2CC[C@@H](O)[C@H](OC)C2)CC(=O)[C@H](C)/C=C(\C)[C@@H](O)[C@@H](OC)C(=O)[C@H](C)C[C@H](C)/C=C/C=C/C=C/1C,inhibition,[30],Active
same,inhibition,[31],inactive
same,TGI,[32],Active
